# According to the RNAGym collection of RNA variant scans (doi:10.1126/science.aae0568):
# Variants at the floor of the assay were thinned out.
# B1: tRNA (parent)
# chain: GUUCCGUUGGCGUAAUGGUAACGCGUCUCCCUCCUAAGGAGAAGACUGCGGGUUCGAGUCCCGUACGGAACG
# Variants of: B1
# Assay: yeast fitness relative to wild type (ratio to wild type); higher = fitter; tRNA-Arg(CCU), competitive growth, 37 C, YPD
# Method in brief: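 Gene amplicons from the start population and from each of six end populations were read by 100-nucleotide paired-end sequencing. Those end populations came from pooled Saccharomyces cerevisiae strains carrying tRNA-Arg(CCU) gene variants at the native locus, competed in YPD at 37°C for 24 hours. Fitness relative to wild type was worked out from changes in genotype frequencies. Genotypes needed ≥ 100 starting reads, and estimates < 0.5 were set to 0.5.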
row,Variant,yeast fitness
1,U3C A15C A43G C46G C66G A69G,≤ 0.5
2,U3C A20G C24U G38A G58C,≤ 0.5
3,U3C A15G G25C C66G,≤ 0.5
4,U3C A21G C46G G50A,≤ 0.5
5,U3C A15U C34U A43G,0.545
6,U3C A21C A65C,≤ 0.5
7,U3A U7A C22U C49A,≤ 0.5
8,U3A U26G C49A C60A,≤ 0.5
9,U3A U13G A70C,0.784
10,U3A U13C C29A U32A A43G G67C,≤ 0.5
11,U3A G52C,0.645
12,U3C A15U C34U A43G G68A A69U,≤ 0.5
13,U3A U26C C31U A40C,≤ 0.5
14,U3A G68C,0.822
15,U3A U13G C22U A40U C55G A70G,≤ 0.5
16,U3A G50C,0.727
17,U3A G50A,0.853
18,U3C A15C G17C C24A C31U U35C G68C,≤ 0.5
19,U3A U16C,0.824
20,U3A U8A G25C C30A U54C,≤ 0.5
21,U3C A14U A20C C30G G58A A65G,≤ 0.5
22,U3C A20U,0.866
23,U3C A21G A43U,0.989
24,U3A U16A C22U U35A A36C G38U G48C,≤ 0.5

row,Variant,yeast fitness
1,U3A U35A C60G,0.593
2,U3A U47A,0.744
3,U3A U47C,0.835
4,U3A G51C,≤ 0.5
5,U3C A20G C29G C55U,≤ 0.5
6,U3A U13C C29A A43G,≤ 0.5
7,U3A G51A U53C,0.648
8,U3C A21G A43U A65C G68C,≤ 0.5
9,U3A U19A A70C,0.812
10,U3A U19C C61G,≤ 0.5
11,U3C A20U C30A,0.568
12,U3A G58C,0.987
13,U3A G48A,0.844
14,U3A G48C,0.842
15,U3A U13G C22U A40U C66G,0.627
16,U3A U16C C33G C46U,≤ 0.5
17,U3A U8A U13C C31G A40C,≤ 0.5
18,U3C A14G C22A C27G G39C,≤ 0.5
19,U3C A20C G23C G56C A65C G68A,≤ 0.5
20,U3C A15C G51C C61A,≤ 0.5
21,U3A U26C,0.884
22,U3A U32C,1
23,U3A G25C G67C,0.567
24,U3A G39A,0.888

row,Variant,yeast fitness
1,U3A G39C,0.822
2,U3A G44C,0.879
3,U3A G48A G67A,0.541
4,U3C A21G,0.962
5,U3A U47C G51A U53C,≤ 0.5
6,U3A U16C G68C,≤ 0.5
7,U3C A14G C30U A45C C46G A65G,≤ 0.5
8,U3C A15U C34U A43G U54C,≤ 0.5
9,U3A U8C,0.925
10,U3A U8A,0.723
11,U3A U19G A36C,≤ 0.5
12,U3A G38A G48A,0.54
13,U3C A20U C24U C30A,0.656
14,U3C A20U U64A,0.594
15,U3C A14U A37U C60A,0.586
16,U3A U54G,0.595
17,U3C A15G C49G,0.556
18,U3C A21G C49U,1.02
19,U3A G38C,0.611
20,U3C A14U A65C,≤ 0.5
21,U3A G41C U53G,≤ 0.5
22,U3C A37C C49U,0.681
23,U3A U8C G38C,≤ 0.5
24,U3C A37U G52A A57C C60A,≤ 0.5

row,Variant,yeast fitness
1,U3C A20G U64A A65G,≤ 0.5
2,U3C A20G A57U,0.597
3,U3A G52A C60A A69G,≤ 0.5
4,U3A U16C C46U C49U,≤ 0.5
5,U3A U16C A20C G67A,0.541
6,U3C A20C C46U C60U C61U,0.759
7,U3A U16G C46U U54A,≤ 0.5
8,U3C A15G C30A A57G,≤ 0.5
9,U3A G41A A69U,0.617
10,U3C A36U G39A,≤ 0.5
11,U3C A14G C29G A37U A42G,0.609
12,U3A U7A A15C C55G,≤ 0.5
13,U3C A21U G67C,≤ 0.5
14,U3C A15G C30A,0.564
15,U3A U8A U32A U47A A57U,≤ 0.5
16,U3A U7G A14U G25A G41C,≤ 0.5
17,U3A G41C,0.694
18,U3A G41A,0.754
19,U3A U26C C31U G52A,≤ 0.5
20,U3A G48A C49G,0.574
21,U3A U59C,0.884
22,U3C A20U C30U A37G A70C,0.708
23,U3A U35C G63C,≤ 0.5
24,U3A U32G G39C G52C,≤ 0.5

row,Variant,yeast fitness
1,U3A U13A G23C A36C A70C,0.596
2,U3A U35G A43U A57C,≤ 0.5
3,U3C A20G U59A,0.684
4,U3C A37U G52A,≤ 0.5
5,U3C A37C A70G,0.555
6,U3C A37C A70U,0.683
7,U3A U7A A69U,≤ 0.5
8,U3A G58C C60U C66G,≤ 0.5
9,U3A U54G A57C,≤ 0.5
10,U3A U35G A43U A57C C62A C66A,≤ 0.5
11,U3A U19A,1.02
12,U3C A14C A45C C60G,0.591
13,U3A U32C A69U,0.685
14,U3A U19C C22G C31G A69C,≤ 0.5
15,U3A U19A A57G,0.751
16,U3C A14G C34G A43C,≤ 0.5
17,U3C A14U A20C C30G C55U,≤ 0.5
18,U3C A37C C62G,0.548
19,U3A U32A U59G,0.585
20,U3C A20U G52C,≤ 0.5
21,U3A G68C A69C,≤ 0.5
22,U3C A21G G44C G63C,≤ 0.5
23,U3C A14C A45C,≤ 0.5
24,U3C A36U,0.656

row,Variant,yeast fitness
1,U3C A15G,1.03
2,U3A U53C C55U,≤ 0.5
3,U3A U7A C30U G50C U59C,≤ 0.5
4,U3C A14C A40U,≤ 0.5
5,U3C A21G C46A G56A,≤ 0.5
6,U3C A20U A69G,0.612
7,U3C A21G C33G C34G,≤ 0.5
8,U3A U64C G68C,0.586
9,U3C A15G G23A C60U G68C,≤ 0.5
10,U3C A14C A21G A37U C49A C60G,0.629
11,U3A U7C C27G C29G C34U,0.528
12,U3A U64G,0.831
13,U3A U64C,1.01
14,U3A U8C C30G C33U,≤ 0.5
15,U3A G38C C49U,≤ 0.5
16,U3C A14G U19A,0.761
17,U3A U8A C31G A40C G58C C62A G68A,≤ 0.5
18,U3C A37C U64A,0.598
19,U3C A37C,0.82
20,U3C A37C G38A G52A G63A,≤ 0.5
21,U3A U8C A14C C61U,≤ 0.5
22,U3A U8A C31G A40C C66U,≤ 0.5
23,U3A G38A A57U C62U,≤ 0.5
24,U3C A21G C27A A36U A40G,≤ 0.5

row,Variant,yeast fitness
1,U3A U7C C62G G63C,0.586
2,U3A U16C C27G A36U G39C U53A A70G,≤ 0.5
3,U3A U16C A20C A45G,≤ 0.5
4,U3C A15C C34G U47A C55U G68U,≤ 0.5
5,U3A U19C C22G A45U,≤ 0.5
6,U3A U7A G23C A42C U47A C49G,≤ 0.5
7,U3A U13A G23C A36C,0.529
8,U3A U7A C49A,0.542
9,U3C A15U C34U A43G C49U,≤ 0.5
10,U3A U19A G68C,0.712
11,U3A U8G C27A C61A G67A,≤ 0.5
12,U3A U16C C33G,0.661
13,U3A G51A A65G A69C,0.544
14,U3A G48C C55A C66G G67C,≤ 0.5
15,U3C A20C G23C G56C,≤ 0.5
16,U3A U13G,0.729
17,U3A U13C,0.955
18,U3A U13A,1.04
19,U3C A21G U32C A43U,0.722
20,U3C A21G G38A G56A,≤ 0.5
21,U3A G44A A45C U53A C55A U59C C62U,0.534
22,U3C A14C A20C,≤ 0.5
23,U3A G38A C66U,≤ 0.5
